This is a sample that favours compounds with a hit; in the whole collection about 3.5% have one here.
RGS4 inh – RGS4 inhibitors, primary screen, cell-based, HEK293 M3R inducible RGS4, calcium flux. AID 463165, 2010. Fluo-4 calcium flux; active compounds read high; triggered by carbachol at its EC20. Regulator of G-protein signaling 4 (Homo sapiens), P49798. 0.45% of 310,000 active. B-score at 10 µM;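 active = B-score, a plate-corrected calcium signal, over three deviations above library mean, with baseline fluorescence within five deviations of library mean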;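 note: RGS4 expression induced by doxycycline in cells with stable M3 receptor; B-score is computed from the integrated fluorescence ratio over baseline after carbachol; higher B-score means a larger calcium signal and so more RGS4 inhibition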
Target sequence (P49798 whole entry, looked up): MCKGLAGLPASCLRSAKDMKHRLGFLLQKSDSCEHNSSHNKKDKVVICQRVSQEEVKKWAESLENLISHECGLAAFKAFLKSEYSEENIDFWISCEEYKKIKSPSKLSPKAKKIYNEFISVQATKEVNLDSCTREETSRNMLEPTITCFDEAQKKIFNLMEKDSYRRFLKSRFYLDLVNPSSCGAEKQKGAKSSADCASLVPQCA
MrgX1 agonist – agonists of human MrgX1 receptor, primary screen, HEK293 cells, Fluo-4 calcium flux; Fluo-4 calcium fluorescence, agonist mode; active compounds read high; Mas-related G-protein coupled receptor member X1 (Homo sapiens), Q96LB2; AID 588627, 2011; B-score at 10 µM; 0.44% of 310,000 active;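 active = calcium response B-score plate-corrected fluorescence ratio at least 3 library SD, with starting fluorescence B-score inside 5 SD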
Target sequence (Q96LB2 whole entry, looked up): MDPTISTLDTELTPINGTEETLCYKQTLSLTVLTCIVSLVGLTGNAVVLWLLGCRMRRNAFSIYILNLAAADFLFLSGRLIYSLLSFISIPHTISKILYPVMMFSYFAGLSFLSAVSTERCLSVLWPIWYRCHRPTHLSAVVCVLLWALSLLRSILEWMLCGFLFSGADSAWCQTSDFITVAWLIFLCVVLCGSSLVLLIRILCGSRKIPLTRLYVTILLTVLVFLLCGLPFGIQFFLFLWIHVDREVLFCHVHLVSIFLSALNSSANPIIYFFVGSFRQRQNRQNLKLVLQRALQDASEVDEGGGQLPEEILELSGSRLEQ
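System: HEK293 cells stably expressing human MrgX1 receptor; Dosing: test compound in the initial addition of three; Schedule: overnight plating, then 30 min 37 °C plus 30 min room-temperature dye loading; Detection: kinetic calcium dye fluorescence, Fluo-4 NW; Controls: per-plate positive and negative controls for Z′ factor.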
RGS4 act – RGS4 potentiators or activators, primary screen, cell-based, HEK293 M3R inducible RGS4, calcium flux | B-score at 10 µM | 0.92% of 310,000 active | carbachol calcium flux Fluo4; active compounds read low;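 active = B-score of the integrated calcium signal more than 4 SD below the library mean, with starting fluorescence not abnormally high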;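 note: negative B-score means reduced calcium response which marks RGS4 activation or potentiation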
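Material: Inducible-RGS4 HEK293 cells carrying M3 receptor; also added: carbachol at ECmax as muscarinic agonist stimulus; incubation: compound preincubation 20 min at room temperature before agonist; signal: Fluo4-AM (2 µM) calcium-flux fluorescence, kinetic read; measure: integrated calcium ratio converted to B score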
MrgX1 allo act – positive allosteric modulators of MrgX1, primary screen, HEK293 cells, Fluo-4 calcium flux. FDSS; active compounds read high. B-score at 10 µM. 0.63% of 310,000 active;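 active = plate-corrected calcium response at least 3 library SD above typical, normal starting fluorescence, not activating the receptor alone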;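 note: compound read alongside a low EC10 to EC30 dose of BAM8-22 agonist; peak minus trough fluorescence over baseline measured at the second addition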
MrgX1 antagonist – antagonists of human MrgX1 receptor, primary screen, HEK293 cells, Fluo-4 calcium flux | BAM8-22 antagonism; active compounds read low | B-score at 10 µM | 1.3% of 310,000 active;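 active = calcium-response B-score plate-corrected more than 3 library SD below zero, starting fluorescence within 5 deviations, no agonist response on first addition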;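 note: peak minus trough fluorescence over baseline after final BAM8-22 challenge near maximal dose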
RGS4 block valid – enhanced carbachol calcium response, M3R/RGS4 cells, RGS4 inhibitor project, cell-based, validation screen, HEK293 M3R/RGS4, calcium flux; calcium response, % at 10 µM; carbachol calcium Fluo-4 fluorescence; carbachol added at its EC20; 0 = buffer wells, 100 = carbachol control; 65% of 1,700 active; shares compounds with RGS4 inh;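 active = duplicate-averaged calcium response above the buffer-only control mean plus 5 SD of those controls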;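 note: integrated fluorescence ratio F max minus min over baseline F0; higher response in RGS4-induced cells means RGS4 inhibition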
M3R Ca ctr – carbachol calcium response in non-induced M3R cells, confirmation, counter-screen for RGS4 inhibitor project, cell-based, HEK293 M3R | shares compounds with RGS4 inh | carbachol calcium Fluo-4; submaximal (EC20) carbachol stimulus; buffer wells 0%, carbachol control wells 100% | activity (percent), % at 10 µM | 20% of 1,900 active | AID 493000, 2010; call rule not given here;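 note: RGS4 induction absent so cells express M3R without RGS4; higher means more calcium signal and flags a non-specific hit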
RGS4 inh ctr2 – signal in non-induced cells without carbachol, RGS4 inhibitor counter-screen; shares compounds with RGS4 inh; HEK293 M3R/RGS4 non-induced, Fluo-4 calcium, no carbachol; normalised: buffer wells 0%, carbachol wells 100%; calcium response (agonist-mode artifact), % at 10 µM; 22% of 1,900 active;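 active = duplicate-averaged calcium rise in uninduced cells above buffer wells' mean plus 5 SD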
Of the large screens only hits and unclear results are named; the others gave an inactive call (follow-up assays come after a bar, where shown).

Cc1cc(C(=O)O)ccc1-c1ccc(/C=C2\SC(=O)N(CC(=O)Nc3ccc4c(c3)OCO4)C2=O)o1	none
CCCC(=O)Nc1cccc(NC(=O)c2ccc3c(c2)OCO3)c1	none | RGS4 block valid inactive | M3R Ca ctr inactive | RGS4 inh ctr2 inactive
CN(CCCNC(=O)Cn1c(=O)c2cccn2c2ccccc21)Cc1ccccc1	RGS4 inh 23 | RGS4 block valid inactive | M3R Ca ctr inactive | RGS4 inh ctr2 inactive
Cc1ccc(S(=O)(=O)N2[C@@H](c3ccc(Cl)cc3)C(C(=O)O)=CC[C@H]2c2cccc(C)c2)cc1	none (no result: RGS4 inh, RGS4 act)
O=C(C1CCCN(c2ncnc3c2nc2n3CCCCC2)C1)N1CCN(c2ccc(F)cc2)CC1 (configuration not stated)	none
CC1=C(C(=O)c2ccccc2)C(c2ccc(O)cc2)NC(=S)N1 (configuration not stated)	none
COc1ccc(NC(=O)C2CCC(N3C(=O)C4CCCCC4C3=O)CC2)cc1 (configuration not stated)	none
CCN(C#N)c1nc(NC(C)C)nc(NC(C)(C)C)n1	RGS4 inh 5.1 | RGS4 block valid 7.0% | M3R Ca ctr inactive | RGS4 inh ctr2 inactive
Cc1ccccc1N=C1NC(=O)/C(=C/c2cccnc2)S1	none | M3R Ca ctr 46% | RGS4 inh ctr2 inactive
Oc1c(Br)cccc1/C=N/c1ncn[nH]1	RGS4 inh 4.67 | RGS4 block valid 7.5% | M3R Ca ctr inactive | RGS4 inh ctr2 inactive
COCCNC(=S)N(CCO)Cc1cc2cc3c(cc2[nH]c1=O)OCO3	none | RGS4 block valid inactive | M3R Ca ctr inactive | RGS4 inh ctr2 inactive
Cc1ccc2c(COC(=O)c3ccccc3Cl)cc(=O)oc2c1	none
Cc1cc(N=Cc2cc(Br)ccc2O)no1	RGS4 inh 7.2 | RGS4 block valid 7.5% | M3R Ca ctr inactive | RGS4 inh ctr2 inactive
CCC(c1nnnn1Cc1ccco1)N(Cc1cc2cc(C)cc(C)c2[nH]c1=O)CC1CCCO1 (configuration not stated)	RGS4 inh 5.8 | RGS4 block valid inactive | M3R Ca ctr inactive | RGS4 inh ctr2 inactive
Cc1sc2ncnc(NCC3(N4CCOCC4)CCCCC3)c2c1C	none
CC(C)CC(=O)O/N=C1\C(=O)N(c2ccccc2)c2ccccc21	none
COCCCNC(=S)N(CCCN(C)C)Cc1cc2cc3c(cc2[nH]c1=O)OCCO3	none | RGS4 block valid inactive | M3R Ca ctr inactive | RGS4 inh ctr2 inactive
COC(=O)c1cccc(NC(=O)CCNC(=O)c2ccco2)c1	none
COc1ccccc1NC(=O)c1cnc(SCC(=O)NCC2CCCO2)n(C)c1=O (configuration not stated)	RGS4 inh 5.4 | RGS4 block valid 9.0% | M3R Ca ctr inactive | RGS4 inh ctr2 inactive
COc1ccc(C(=O)/C=C/Sc2nc3ccccc3o2)cc1	RGS4 inh 24.4 | RGS4 block valid 9.5% | M3R Ca ctr inactive | RGS4 inh ctr2 inactive
COCc1[nH][nH]c(=O)c1C=Nc1ccccc1	none
CC(OC(=O)c1ccc(NS(=O)(=O)c2ccc3[nH]c(=O)[nH]c3c2)cc1)C(=O)Nc1ccc(Cl)cc1 (configuration not stated)	none | RGS4 block valid inactive | M3R Ca ctr inactive | RGS4 inh ctr2 inactive
NC(=O)c1cc([N+](=O)[O-])ccc1NCCN1C(=O)c2ccc(C(=O)O)cc2C1=O	none
O=[N+]([O-])c1cc(Cl)cc(/C=N/NC(=S)Nc2ccc(S(=O)(=O)N3CCOCC3)cc2)c1O	none | RGS4 block valid inactive | M3R Ca ctr inactive | RGS4 inh ctr2 inactive
COC(=O)/C=C/S(=O)(=O)c1ccc(NC(C)=O)cc1	RGS4 inh 5.97 | RGS4 block valid 53.5% | M3R Ca ctr 37.5% | RGS4 inh ctr2 13.0%
COc1ccc(/C=C/C(=O)c2sc(-c3ccccc3)nc2C)cc1	none | M3R Ca ctr inactive | RGS4 inh ctr2 39.5%
O=C1CN(C(=O)c2ccccc2)C(c2ccccc2)c2cc(Cl)ccc2N1 (configuration not stated)	none
O=C(Nc1ccccc1)C1=C(c2ccccc2)S(=O)(=O)CCS1(=O)=O	RGS4 inh 23 (no result: MrgX1 agonist, MrgX1 allo act, MrgX1 antagonist) | RGS4 block valid 47% | M3R Ca ctr inactive | RGS4 inh ctr2 inactive
